“And” between values parts separate entries of the source, which are not always exact repeats. Equal values may be shown once. Marks after values point to notes of the source that are not given here.
How the values were obtained:
SW620 xenografts = experiment: Anti-tumour efficacy, SW620 xenografts; format: in vivo, mice
human tumour cell lines [1] = experiment: Concentration needed for in vitro chemo- and radio-sensitisation; format: cell-based
Body weight = format: in vivo, mice; conditions: for Maximum body weight loss: SW620 xenograft studies
HCT116 cells = experiment: Clonogenic survival assay, HCT116; format: cell-based, human; conditions: HCT116, etoposide 1 μM + KU59403 1 μM (Figure 1D)
Procedure, shortened: (§1)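 Clonogenic assay in RPMI 1640 + 10% FBS, 37°C, 5% CO2, <30 passages; HCT116-N7 stably expresses HPV16 E6. Exponentially growing cells had 16 h exposure to cytotoxic (etoposide, doxorubicin or camptothecin; etoposide 1 μM for the bar data) ± test compound 1 μM in 0.5% DMSO, then were seeded for colonies. Survival was normalised to DMSO or inhibitor-alone control. Enhancement factor = survival cytotoxic alone ÷ survival combination, per experiment; 3 independent experiments.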

[2] = Plasma and tumour concentrations in SW620 tumour-bearing nude mice; format: in vivo
Procedure, shortened: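 Female CD-1 nude mice carried SW620 s.c. flank xenografts (1×10^7 cells) of ~650 mm³. Test compound was given at 50 mg/kg i.p. in equimolar phosphoric acid/saline, pH 4. The comparator ATM inhibitor was given at 10 mg/kg i.p. in phosphoric acid, 5% DMSO, 10% encapsin, pH 4. Dosing volume was 10 ml/kg. Plasma and tumour were sampled at 1 and 4 h and analysed by HPLC; the tumour detection limit was 0.5 μM.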

SW620 cells = experiment: Clonogenic survival assay, SW620; format: cell-based, human; conditions: for Enhancement factor: 1 μM KU59403
Procedure, shortened: as §1

[3] = Plasma and tissue concentrations in Balb/C mice; format: in vivo; conditions: 25 mg/kg i.v., female Balb/C mice, at 4 hr
Procedure, shortened: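 Female Balb/C mice (non-tumour-bearing) received 25 mg/kg i.v. (10 ml/kg) in equimolar phosphoric acid/saline, pH 4. At time points to 4 h, mice were bled by terminal cardiac puncture. Plasma was stored at −20 °C; brain, liver, spleen and lung were snap frozen and homogenised in PBS (1:3 w/v). Samples underwent HPLC against a plasma standard curve (0.05-10 μg/ml); tissue was quantified by method of addition. n = 3 mice per time point.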

[4] = biological target: ATM activity in SW620 cells (Homo sapiens, UniProt Q13315); experiment: Inhibition of cellular ATM activity, SW620; format: cell-based; conditions: 1 μM
ATM activity in SW620 cells, sequence (Q13315 whole entry): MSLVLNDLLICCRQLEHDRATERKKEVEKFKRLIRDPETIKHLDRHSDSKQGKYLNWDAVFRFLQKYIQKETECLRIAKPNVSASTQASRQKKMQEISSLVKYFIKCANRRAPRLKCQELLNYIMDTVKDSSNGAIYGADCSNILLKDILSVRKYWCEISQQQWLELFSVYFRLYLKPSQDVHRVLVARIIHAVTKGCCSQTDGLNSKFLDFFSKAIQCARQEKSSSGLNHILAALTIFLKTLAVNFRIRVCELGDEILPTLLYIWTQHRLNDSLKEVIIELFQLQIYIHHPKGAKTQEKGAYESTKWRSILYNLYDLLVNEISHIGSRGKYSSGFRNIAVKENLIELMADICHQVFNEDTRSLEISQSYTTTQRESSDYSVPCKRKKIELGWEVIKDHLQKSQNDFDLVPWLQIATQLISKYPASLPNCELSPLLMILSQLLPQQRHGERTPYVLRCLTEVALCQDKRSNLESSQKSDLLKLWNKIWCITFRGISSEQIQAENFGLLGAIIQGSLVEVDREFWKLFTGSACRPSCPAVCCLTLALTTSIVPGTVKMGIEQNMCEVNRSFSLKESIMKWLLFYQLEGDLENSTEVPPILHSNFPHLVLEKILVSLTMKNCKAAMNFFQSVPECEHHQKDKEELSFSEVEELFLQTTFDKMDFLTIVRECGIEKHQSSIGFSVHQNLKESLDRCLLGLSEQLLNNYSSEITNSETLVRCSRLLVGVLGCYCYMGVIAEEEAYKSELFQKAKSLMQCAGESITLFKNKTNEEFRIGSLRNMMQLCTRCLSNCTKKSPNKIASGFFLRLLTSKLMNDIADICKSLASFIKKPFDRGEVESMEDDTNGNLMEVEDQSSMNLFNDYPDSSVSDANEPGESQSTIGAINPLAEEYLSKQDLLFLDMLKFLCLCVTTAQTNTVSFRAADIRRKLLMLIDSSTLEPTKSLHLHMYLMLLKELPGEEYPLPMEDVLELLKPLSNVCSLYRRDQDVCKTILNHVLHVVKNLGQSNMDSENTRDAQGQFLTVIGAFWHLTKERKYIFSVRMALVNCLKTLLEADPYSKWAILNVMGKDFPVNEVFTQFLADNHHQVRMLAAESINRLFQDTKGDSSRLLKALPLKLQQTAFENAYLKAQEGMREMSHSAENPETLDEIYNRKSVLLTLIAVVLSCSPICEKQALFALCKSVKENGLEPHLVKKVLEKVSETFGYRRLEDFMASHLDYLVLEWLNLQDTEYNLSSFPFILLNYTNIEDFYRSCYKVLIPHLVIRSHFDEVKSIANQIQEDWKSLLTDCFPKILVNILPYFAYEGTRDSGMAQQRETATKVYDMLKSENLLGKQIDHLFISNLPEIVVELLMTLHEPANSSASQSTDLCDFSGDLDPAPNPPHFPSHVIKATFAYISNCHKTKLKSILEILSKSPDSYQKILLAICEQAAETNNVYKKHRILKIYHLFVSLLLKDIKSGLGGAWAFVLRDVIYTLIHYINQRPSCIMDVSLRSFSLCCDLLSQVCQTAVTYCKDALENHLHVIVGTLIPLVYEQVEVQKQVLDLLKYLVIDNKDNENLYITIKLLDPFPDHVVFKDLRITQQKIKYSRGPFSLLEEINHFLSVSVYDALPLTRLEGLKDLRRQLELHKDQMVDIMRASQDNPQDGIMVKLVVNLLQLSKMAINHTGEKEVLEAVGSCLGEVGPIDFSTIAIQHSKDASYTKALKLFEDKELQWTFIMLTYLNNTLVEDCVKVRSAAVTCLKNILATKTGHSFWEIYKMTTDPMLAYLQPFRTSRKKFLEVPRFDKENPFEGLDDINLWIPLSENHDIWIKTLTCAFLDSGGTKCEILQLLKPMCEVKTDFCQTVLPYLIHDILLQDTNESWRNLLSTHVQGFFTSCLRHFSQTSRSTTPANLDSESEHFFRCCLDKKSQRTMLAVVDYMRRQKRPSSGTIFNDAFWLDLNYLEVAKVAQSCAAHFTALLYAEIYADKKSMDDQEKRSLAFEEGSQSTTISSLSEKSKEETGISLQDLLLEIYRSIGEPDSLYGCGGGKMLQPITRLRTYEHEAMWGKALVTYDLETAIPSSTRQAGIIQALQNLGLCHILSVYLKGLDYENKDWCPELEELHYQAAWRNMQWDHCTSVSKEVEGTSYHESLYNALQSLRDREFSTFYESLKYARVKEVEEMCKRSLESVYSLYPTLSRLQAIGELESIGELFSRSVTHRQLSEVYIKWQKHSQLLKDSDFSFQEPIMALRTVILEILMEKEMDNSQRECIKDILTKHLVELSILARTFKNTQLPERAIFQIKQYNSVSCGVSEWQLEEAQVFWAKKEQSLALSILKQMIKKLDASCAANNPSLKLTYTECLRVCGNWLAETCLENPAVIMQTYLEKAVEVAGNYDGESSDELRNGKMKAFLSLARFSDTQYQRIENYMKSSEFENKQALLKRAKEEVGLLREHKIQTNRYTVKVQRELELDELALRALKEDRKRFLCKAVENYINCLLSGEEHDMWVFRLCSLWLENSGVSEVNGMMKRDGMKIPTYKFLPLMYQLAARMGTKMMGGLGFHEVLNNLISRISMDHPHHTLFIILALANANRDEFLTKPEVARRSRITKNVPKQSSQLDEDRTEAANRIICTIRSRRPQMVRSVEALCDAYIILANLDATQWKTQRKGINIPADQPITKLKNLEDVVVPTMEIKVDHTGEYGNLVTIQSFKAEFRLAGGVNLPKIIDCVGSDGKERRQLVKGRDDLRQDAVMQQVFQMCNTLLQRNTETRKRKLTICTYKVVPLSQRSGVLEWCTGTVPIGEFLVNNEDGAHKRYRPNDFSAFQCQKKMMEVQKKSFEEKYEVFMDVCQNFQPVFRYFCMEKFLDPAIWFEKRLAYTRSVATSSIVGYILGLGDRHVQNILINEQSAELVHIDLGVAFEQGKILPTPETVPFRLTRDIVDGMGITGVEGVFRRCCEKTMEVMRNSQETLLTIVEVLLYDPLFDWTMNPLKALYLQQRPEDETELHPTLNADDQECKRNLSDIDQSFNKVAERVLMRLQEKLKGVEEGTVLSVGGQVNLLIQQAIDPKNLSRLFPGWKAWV

MDA-MB-231 cells = experiment: Clonogenic survival assay, MDA-MB-231; format: cell-based, human; conditions: MDA-MB-231, etoposide 1 μM + KU59403 1 μM (Figure 1D)
Procedure, shortened: as §1

ATM [5] = biological target: T1, ATM (Homo sapiens, UniProt Q13315); experiment: Enzyme inhibition, purified ATM; format: biochemical
T1 sequence (Q13315 whole entry): as above
Procedure, shortened: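 Enzymes were isolated from HeLa cells: ATM plus DNA-PK, PI3K, ATR, PI4K and mTOR. Activity was measured across increasing test compound concentrations. IC50 was calculated from sigmoid plots of inhibitor concentration versus activity. Values are the mean of five independent experiments.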

[6] = biological target: ATM activity in HCT116 cells (Homo sapiens, UniProt Q13315); experiment: Inhibition of IR-induced ATM activity, HCT116; format: cell-based; conditions: 1 μM
ATM activity in HCT116 cells, sequence (Q13315 whole entry): as above

LoVo cells = experiment: Clonogenic survival assay, LoVo; format: cell-based, human; conditions: for Enhancement factor / % Survival Cytotoxic + KU59403: LoVo; for Enhancement factor: 1 μM KU59403
Procedure, shortened: as §1

HCT116-N7 xenografts = experiment: Anti-tumour efficacy, HCT116-N7 xenografts; format: in vivo, mice
HCT116-N7 cells = experiment: Clonogenic survival assay, HCT116-N7; format: cell-based, human; conditions: HCT116-N7, etoposide 1 μM + KU59403 1 μM (Figure 1D)
Procedure, shortened: as §1

[7] = tested on: ATM activity in MDA-MB231 cells; experiment: Inhibition of IR-induced ATM activity, MDA-MB231; format: cell-based, human; conditions: 1 μM
human tumour cell lines [8] = conditions: cited from earlier work
ATM [9] = biological target: T1, ATM; conditions: read-out: Enzyme IC50 ATM; purified enzyme; data previously reported; cited from earlier work
ATR = ATR (Homo sapiens, UniProt Q13535); conditions: read-out: Enzyme IC50 ATR; purified enzyme; data previously reported; cited from earlier work
[10] = KU59403 12.5 mg/kg 2× daily ×5 alone
[11] = KU59403 25 mg/kg daily ×5 alone
[12] = etopophos + KU59403 6 mg/kg 2× daily ×5
[13] = etopophos + KU59403 12.5 mg/kg 1× daily ×5 5 hr post
[14] = etopophos + KU59403 12.5 mg/kg 1× daily ×5 concurrent
[15] = etopophos + KU59403 12.5 mg/kg 2× daily ×5
[16] = etopophos + KU59403 25 mg/kg 2× daily ×5
[17] = irinotecan + KU59403 25 mg/kg daily ×5
[18] = etopophos 11.35 mg/kg i.p. daily ×5 + KU59403 25 mg/kg i.p. twice daily for 5 days
[19] = etopophos (equivalent to 10 mg/kg etoposide) daily ×5 alone

SMILES: CN1CCN(CCC(=O)Nc2ccc3c(c2)Sc2cccc(-c4cc(=O)cc(N5CCOCC5)o4)c2S3)CC1 [KU59403]
- Delay (SW620 xenografts; [10]): 0.5 days
- Time to RTV4 (SW620 xenografts; [10]): 7 days
- Delay (SW620 xenografts; [11]): 5.5 days
- Time to RTV4 (SW620 xenografts; [11]): 12 days
- Increase in etopophos-induced tumour growth delay (SW620 xenografts; KU59403 25 mg/kg twice daily, SW620 xenografts): 3 fold
- Delay (SW620 xenografts; [12]): 5.5 days
- Enhancement (%) (SW620 xenografts; [12]): 38%
- Time to RTV4 (SW620 xenografts; [12]): 12 days
- Delay (SW620 xenografts; [13]): 3.5 days
- Time to RTV4 (SW620 xenografts; [13]): 10 days
- Delay (SW620 xenografts; [14]): 10 days
- Enhancement (%) (SW620 xenografts; [14]): 150%
- Time to RTV4 (SW620 xenografts; [14]): 16.5 days
- Delay (SW620 xenografts; [15]): 8.5 days
- Enhancement (%) (SW620 xenografts; [15]): 113 ^§ %
- Time to RTV4 (SW620 xenografts; [15]): 15 days
- Delay (SW620 xenografts; [16]): 11.5 days
- Time to RTV4 (SW620 xenografts; [16]): 18 days
- Enhancement (%) (SW620 xenografts; etopophos + KU59403 25 mg/kg 2× daily ×5, 25 mg/kg): 190 ^* %
- Delay (SW620 xenografts; [17]): 19.5 days
- Time to RTV4 (SW620 xenografts; [17]): 26 days
- Enhancement (%) (SW620 xenografts; irinotecan + KU59403 25 mg/kg daily ×5, 25 mg/kg): 144% and 144 ^* %
- Concentration at which an effective chemo-sensitiser (human tumour cell lines [1]): 1 µM
- Nadir % Starting Body weight (Body weight; [10]): 100%
- Nadir % Starting Body weight (Body weight; [11]): 99.7%
- Maximum body weight loss (Body weight; combination of KU59403 and etopophos): 7%
- Nadir % Starting Body weight (Body weight; [12]): 96.9%
- Nadir % Starting Body weight (Body weight; [13]): 94.3%
- Nadir % Starting Body weight (Body weight; [14]): 96.5%
- Nadir % Starting Body weight (Body weight; [15]): 94.9%
- Nadir % Starting Body weight (Body weight; [16]): 93.3%
- Maximum body weight loss (Body weight; given as a single agent): < 2%
- Nadir % Starting Body weight (Body weight; [17]): 100%
- Enhancement of etoposide cytotoxicity (HCT116 cells): 2.3 ± 1.6 fold
- Time plasma concentration maintained ([2]; 50 mg/kg i.p., SW620-bearing nude mice): at least 4 hours
- Tumour concentration ([2]; 50 mg/kg i.p., SW620 xenograft, 4 hour time point): 1.9 µM
- Plasma concentration ([2]; single dose 50 mg/kg i.p., SW620-bearing nude mice, 1 and 4 hours): 5 µM
- % Survival Cytotoxic + KU59403 (SW620 cells; SW620, camptothecin 10 nM + 1 μM KU59403, 16 hr): 0.71 ± 0.35 %
- Enhancement factor (SW620 cells; SW620, camptothecin 10 nM): 4 and 4.3 ± 2.8
- % Survival Cytotoxic + KU59403 (SW620 cells; SW620, doxorubicin 10 nM + 1 μM KU59403, 16 hr): 17 ± 0.2 %
- Enhancement factor (SW620 cells; SW620, doxorubicin 10 nM): 2.9 ± 0.6
- % Survival Cytotoxic + KU59403 (SW620 cells; SW620, doxorubicin 100 nM + 1 μM KU59403, 16 hr): 0.01 ± .001%
- Enhancement factor (SW620 cells; SW620, doxorubicin 100 nM): 1.8 ± 0.7
- % Survival Cytotoxic + KU59403 (SW620 cells; SW620, etoposide 100 nM + 1 μM KU59403, 16 hr): 35 ± 12 %
- Enhancement factor (SW620 cells; SW620, etoposide 100 nM): 2.9 ± 1.5
- % Survival Cytotoxic + KU59403 (SW620 cells; SW620, etoposide 1 μM + 1 μM KU59403, 16 hr): 0.41 ± 0.23 %
- Enhancement of etoposide cytotoxicity (SW620 cells; SW620, etoposide 1 μM + KU59403 1 μM (Figure 1D)): 11.9 ± 4.7 fold and 12 fold
- Enhancement factor (SW620 cells; SW620, etoposide 1 μM): 12 ± 7
- % survival, inhibitor alone (SW620 cells; SW620 cells, KU59403 1 μM alone, 16 hr): 91± 6%
- Plasma concentration [3]: less than 0.1 μM
- Inhibition of ATM activity [4]: > 50%
- Enhancement of etoposide cytotoxicity (MDA-MB-231 cells): 3.8 ± 1.8 fold
- Specificity for ATM over other members of the PI3K (PIKK) family tested (ATM [5]): at least 1000 fold
- Inhibition of IR-induced ATM activity [6]: > 50%
- % survival, inhibitor alone (LoVo cells; LoVo cells, KU59403 1 μM alone, 16 hr): 88± 7%
- Enhancement factor (LoVo cells; camptothecin 10 nM): 7 and 6.9 ± 3.8
- % Survival Cytotoxic + KU59403 (LoVo cells; doxorubicin 10 nM + 1 μM KU59403, 16 hr): 16 ± 6.9 %
- Enhancement factor (LoVo cells; doxorubicin 10 nM): 3.2 ± 1
- % Survival Cytotoxic + KU59403 (LoVo cells; doxorubicin 100 nM + 1 μM KU59403, 16 hr): 0.35 ± 0.04 %
- Enhancement factor (LoVo cells; doxorubicin 100 nM): 6.1 ± 2.1
- % Survival Cytotoxic + KU59403 (LoVo cells; etoposide 100 nM + 1 μM KU59403, 16 hr): 18 ± 0.5 %
- Enhancement factor (LoVo cells; etoposide 100 nM): 3.3 ± 0.4
- % Survival Cytotoxic + KU59403 (LoVo cells; etoposide 1 μM + 1 μM KU59403, 16 hr): 1.1 ± 0.2 %
- Enhancement factor (LoVo cells; etoposide 1 μM): 3.8 ± 1.5
- Increase in etopophos-induced tumour growth delay (HCT116-N7 xenografts; KU59403 25 mg/kg twice daily, HCT116-N7 xenografts): 3 fold
- Enhancement of etopophos activity (HCT116-N7 xenografts; [18]): 300%
- Etopophos-induced tumour growth delay (HCT116-N7 xenografts; [18]): 8.5 days
- Enhancement of etoposide cytotoxicity (HCT116-N7 cells): 3.8 ± 2.5 fold
- Inhibition of IR-induced ATM activity [7]: approximately 50%

SMILES: C[C@@H]1CN(CC(=O)Nc2ccc3c(c2)Cc2cccc(-c4cc(=O)cc(N5CCOCC5)o4)c2S3)C[C@H](C)O1 [KU-600019]
- Concentration needed to induce in vitro chemo- and radio-sensitisation (human tumour cell lines [8]): 3 µM

SMILES: O=c1cc(N2CCOCC2)oc2c(-c3ccccc3)cccc12 [LY294002]
- IC50 (ATM [9]): > 100 µM
- IC50 (ATR): 100 µM

SMILES: COc1cc([C@@H]2c3cc4c(cc3[C@@H](O[C@@H]3O[C@@H]5CO[C@@H](C)O[C@H]5[C@H](O)[C@H]3O)[C@H]3COC(=O)[C@H]23)OCO4)cc(OC)c1OP(=O)(O)O [etopophos, Etoposide phosphate, reference compound]
- Delay (SW620 xenografts; [19]): 4 days
- Time to RTV4 (SW620 xenografts; [19]): 10.5 days
- Nadir % Starting Body weight (Body weight; [19]): 98.6%
- Maximum body weight loss (Body weight; given as a single agent): < 2%
- Median time to RTV4 (HCT116-N7 xenografts; etopophos 11.35 mg/kg i.p. daily for 5 days alone): 5.5 days

— publication PMC3736091 (Molecular cancer therapeutics, 2013)
